Measured values published in ChEMBL document CHEMBL3044526, “Synthesis, fungicidal activity, and QSAR of pyridazinonethiadiazoles” (2002).

Test system: Puccinia recondita
Assay: Antifungal activity against Puccinia recondita wheat leaves treated as foliar spray after 10 days relative to triadimefon
Assay type: functional
Outline: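 Susceptible wheat cv. Ming-Xian 169 (10 germinating seeds per pot) was grown in a greenhouse at 15-20 °C and inoculated with P. recondita, then held 24 h in a moist chamber. Once the leaves were dry, each pot got a 10 mL spray of compound solution. Percent disease control versus untreated pots was scored 10 days later, in triplicate. Triadimefon (100 ppm) was run alongside. D = lg[a/(100−a)] − lg Mw.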

| Structure (SMILES) | inhibition (INH) |
| --- | --- |
| Cc1cc(=O)c(-c2nnc(Nc3ccccc3F)s2)nn1-c1ccc(Cl)cc1 | 50% |
| Cc1cc(=O)c(-c2nnc(Nc3ccccc3F)s2)nn1-c1cc(Cl)c(Cl)cc1Cl | 60% |
| Cc1cc(=O)c(-c2nnc(Nc3ccccc3)s2)nn1-c1ccc(Cl)cc1Cl | 20% |
| Cc1cc(=O)c(-c2nnc(Nc3ccccc3)s2)nn1-c1ccccc1Cl | 10% |
| Cc1cc(=O)c(-c2nnc(Nc3ccccc3F)s2)nn1-c1ccc(Cl)cc1Cl | 80% |
| Cc1cc(=O)c(-c2nnc(Nc3cccc(C(F)(F)F)c3)s2)nn1-c1ccc(Cl)cc1 | 60% |
| Cc1cc(=O)c(-c2nnc(Nc3cccc(C(F)(F)F)c3)s2)nn1-c1cc(Cl)c(Cl)cc1Cl | 70% |
| Cc1cc(=O)c(-c2nnc(Nc3ccccc3F)s2)nn1-c1c(Cl)cccc1Cl | 30% |
| Cc1cc(=O)c(-c2nnc(Nc3cccc(C(F)(F)F)c3)s2)nn1-c1c(Cl)cccc1Cl | 50% |
| Cc1cc(=O)c(-c2nnc(Nc3cccc(C(F)(F)F)c3)s2)nn1-c1ccc(Cl)cc1Cl | 90% |
| Cc1cc(=O)c(-c2nnc(Nc3cccc(C(F)(F)F)c3)s2)nn1-c1ccccc1 | 60% |
| Cc1cc(=O)c(-c2nnc(Nc3ccccc3F)s2)nn1-c1ccccc1 | 50% |
| Cc1ccc(-n2nc(-c3nnc(Nc4ccccc4F)s3)c(=O)cc2C)c(C)c1 | 90% |
| Cc1cc(=O)c(-c2nnc(Nc3cccc(C(F)(F)F)c3)s2)nn1-c1ccccc1Cl | 70% |
| Cc1ccc(-n2nc(-c3nnc(Nc4cccc(C(F)(F)F)c4)s3)c(=O)cc2C)c(C)c1 | 90% |
| Cc1cc(=O)c(-c2nnc(Nc3ccccc3F)s2)nn1-c1ccccc1Cl | 10% |
